Measurements reported in ChEMBL document CHEMBL3593164, “Rational Design and Synthesis of Thioridazine Analogues as Enhancers of the Antituberculosis Therapy” (J Med Chem, 2015).

Legend:
[1] = tested on: Mycobacterium tuberculosis; assay: Inhibition of multidrug resistance efflux pump in Mycobacterium tuberculosis H37Rv assessed as ofloxacin MIC at 16 ug/ml after 7 days by two-dimensional broth microdilution checkerboard assay; details: 168 h
[2] = tested on: Mycobacterium tuberculosis; assay: Inhibition of multidrug resistance efflux pump in Mycobacterium tuberculosis H37Rv assessed as isoniazid MIC at 128 ug/ml after 7 days by two-dimensional broth microdilution checkerboard assay; details: 168 h
[3] = tested on: Mycobacterium tuberculosis; assay: Inhibition of multidrug resistance efflux pump in Mycobacterium tuberculosis H37Rv assessed as isoniazid MIC at 32 ug/ml after 7 days by two-dimensional broth microdilution checkerboard assay; details: 168 h
[4] = tested on: Mycobacterium tuberculosis; assay: Inhibition of multidrug resistance efflux pump in Mycobacterium tuberculosis H37Rv assessed as amikacin MIC at 128 ug/ml after 7 days by two-dimensional broth microdilution checkerboard assay; details: 168 h
[5] = tested on: Mycobacterium tuberculosis; assay: Inhibition of multidrug resistance efflux pump in Mycobacterium tuberculosis H37Rv assessed as ofloxacin MIC at 4 ug/ml after 7 days by two-dimensional broth microdilution checkerboard assay; details: 168 h
[6] = tested on: Mycobacterium tuberculosis; assay: Inhibition of multidrug resistance efflux pump in Mycobacterium tuberculosis H37Rv assessed as isoniazid MIC at 8 ug/ml after 7 days by two-dimensional broth microdilution checkerboard assay; details: 168 h
[7] = tested on: Mycobacterium tuberculosis; assay: Inhibition of multidrug resistance efflux pump in Mycobacterium tuberculosis H37Rv assessed as amikacin MIC at 32 ug/ml after 7 days by two-dimensional broth microdilution checkerboard assay; details: 168 h
[8] = tested on: Mycobacterium tuberculosis; assay: Inhibition of multidrug resistance efflux pump in Mycobacterium tuberculosis H37Rv assessed as rifampin MIC at 4 ug/ml after 7 days by two-dimensional broth microdilution checkerboard assay; details: 168 h
[9] = tested on: Mycobacterium tuberculosis; assay: Inhibition of multidrug resistance efflux pump in Mycobacterium tuberculosis H37Rv assessed as ethidium bromide MIC at 128 ug/ml after 7 days by two-dimensional broth microdilution checkerboard assay; details: 168 h
[10] = tested on: Mycobacterium tuberculosis; assay: Inhibition of multidrug resistance efflux pump in Mycobacterium tuberculosis H37Rv assessed as ethidium bromide MIC at 16 ug/ml after 7 days by two-dimensional broth microdilution checkerboard assay; details: 168 h
[11] = tested on: Mycobacterium tuberculosis; assay: Inhibition of multidrug resistance efflux pump in Mycobacterium tuberculosis H37Rv assessed as ofloxacin MIC at 128 ug/ml after 7 days by two-dimensional broth microdilution checkerboard assay; details: 168 h
[12] = tested on: Mycobacterium tuberculosis; assay: Inhibition of multidrug resistance efflux pump in Mycobacterium tuberculosis H37Rv assessed as ethidium bromide MIC at 32 ug/ml after 7 days by two-dimensional broth microdilution checkerboard assay; details: 168 h
[13] = tested on: Mycobacterium tuberculosis; assay: Inhibition of multidrug resistance efflux pump in Mycobacterium tuberculosis H37Rv using ethidium bromide as substrate assessed as relative final fluorescence at 1/2 MIC by real-time fluorometry
[14] = tested on: Mycobacterium tuberculosis; assay: Inhibition of multidrug resistance efflux pump in Mycobacterium tuberculosis H37Rv assessed as amikacin MIC at 4 ug/ml after 7 days by two-dimensional broth microdilution checkerboard assay; details: 168 h
[15] = tested on: Mycobacterium tuberculosis; assay: Inhibition of multidrug resistance efflux pump in Mycobacterium tuberculosis H37Rv assessed as ofloxacin MIC at 64 ug/ml after 7 days by two-dimensional broth microdilution checkerboard assay; details: 168 h
[16] = tested on: Mycobacterium tuberculosis; assay: Inhibition of multidrug resistance efflux pump in Mycobacterium tuberculosis H37Rv assessed as rifampin MIC at 8 ug/ml after 7 days by two-dimensional broth microdilution checkerboard assay; details: 168 h
[17] = tested on: Mycobacterium tuberculosis; assay: Inhibition of multidrug resistance efflux pump in Mycobacterium tuberculosis H37Rv assessed as reduction in rifampin MIC at 256 ug/ml after 7 days by two-dimensional broth microdilution checkerboard assay
Method in brief: (§1)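 M. tuberculosis H37Rv two-dimensional broth microdilution checkerboard. MICs of INH, RIF, AMK, OFX or EtBr were determined without and with graded sub-inhibitory compound concentrations, starting at ½ MIC. Where MIC was undeterminable, the highest concentration still permitting growth was taken as ½ MIC. FIC = MIC of antibacterial in combination / MIC alone. FIC ≤0.25 was scored as synergism and ≥2 as antagonism.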

[18] = tested on: Mycobacterium tuberculosis; assay: Inhibition of multidrug resistance efflux pump in Mycobacterium tuberculosis H37Rv assessed as rifampin MIC at 16 ug/ml after 7 days by two-dimensional broth microdilution checkerboard assay; details: 168 h
[19] = tested on: Mycobacterium tuberculosis; assay: Inhibition of multidrug resistance efflux pump in Mycobacterium tuberculosis H37Rv assessed as reduction in rifampin MIC at 32 ug/ml after 7 days by two-dimensional broth microdilution checkerboard assay; method in brief: as §1
[20] = tested on: Mycobacterium tuberculosis; assay: Inhibition of multidrug resistance efflux pump in Mycobacterium tuberculosis H37Rv assessed as isoniazid MIC at 4 ug/ml after 7 days by two-dimensional broth microdilution checkerboard assay; details: 168 h
[21] = tested on: Mycobacterium tuberculosis; assay: Inhibition of multidrug resistance efflux pump in Mycobacterium tuberculosis H37Rv assessed as rifampin MIC at 64 ug/ml after 7 days by two-dimensional broth microdilution checkerboard assay; details: 168 h
[22] = tested on: Mycobacterium tuberculosis; assay: Inhibition of multidrug resistance efflux pump in Mycobacterium tuberculosis H37Rv assessed as rifampin MIC at 128 ug/ml after 7 days by two-dimensional broth microdilution checkerboard assay; details: 168 h
[23] = tested on: Mycobacterium tuberculosis; assay: Inhibition of multidrug resistance efflux pump in Mycobacterium tuberculosis H37Rv assessed as amikacin MIC at 16 ug/ml after 7 days by two-dimensional broth microdilution checkerboard assay; details: 168 h
[24] = tested on: Mycobacterium tuberculosis; assay: Inhibition of multidrug resistance efflux pump in Mycobacterium tuberculosis H37Rv assessed as amikacin MIC at 64 ug/ml after 7 days by two-dimensional broth microdilution checkerboard assay; details: 168 h
[25] = tested on: Mycobacterium tuberculosis; assay: Inhibition of multidrug resistance efflux pump in Mycobacterium tuberculosis H37Rv assessed as amikacin MIC at 256 ug/ml after 7 days by two-dimensional broth microdilution checkerboard assay; details: 168 h; method in brief: as §1
[26] = tested on: Mycobacterium tuberculosis; assay: Inhibition of multidrug resistance efflux pump in Mycobacterium tuberculosis H37Rv assessed as reduction in rifampin MIC at 64 ug/ml after 7 days by two-dimensional broth microdilution checkerboard assay
[27] = tested on: Mycobacterium tuberculosis; assay: Inhibition of multidrug resistance efflux pump in Mycobacterium tuberculosis H37Rv assessed as ofloxacin MIC at 256 ug/ml after 7 days by two-dimensional broth microdilution checkerboard assay; details: 168 h; method in brief: as §1
[28] = tested on: Mycobacterium tuberculosis; assay: Inhibition of multidrug resistance efflux pump in Mycobacterium tuberculosis H37Rv assessed as amikacin MIC at 8 ug/ml after 7 days by two-dimensional broth microdilution checkerboard assay; details: 168 h
[29] = tested on: Mycobacterium tuberculosis; assay: Inhibition of multidrug resistance efflux pump in Mycobacterium tuberculosis H37Rv assessed as ethidium bromide MIC at 4 ug/ml after 7 days by two-dimensional broth microdilution checkerboard assay; details: 168 h
[30] = tested on: Mycobacterium tuberculosis; assay: Inhibition of multidrug resistance efflux pump in Mycobacterium tuberculosis H37Rv assessed as ethidium bromide MIC at 8 ug/ml after 7 days by two-dimensional broth microdilution checkerboard assay; details: 168 h
[31] = tested on: Mycobacterium tuberculosis; assay: Inhibition of multidrug resistance efflux pump in Mycobacterium tuberculosis H37Rv assessed as ofloxacin MIC at 8 ug/ml after 7 days by two-dimensional broth microdilution checkerboard assay; details: 168 h
[32] = tested on: Mycobacterium tuberculosis; assay: Inhibition of multidrug resistance efflux pump in Mycobacterium tuberculosis H37Rv assessed as isoniazid MIC at 16 ug/ml after 7 days by two-dimensional broth microdilution checkerboard assay; details: 168 h
[33] = tested on: Mycobacterium tuberculosis; assay: Inhibition of multidrug resistance efflux pump in Mycobacterium tuberculosis H37Rv assessed as ethidium bromide MIC at 256 ug/ml after 7 days by two-dimensional broth microdilution checkerboard assay; details: 168 h
[34] = tested on: Mycobacterium tuberculosis; assay: Inhibition of multidrug resistance efflux pump in Mycobacterium tuberculosis H37Rv assessed as ethidium bromide MIC at 64 ug/ml after 7 days by two-dimensional broth microdilution checkerboard assay; details: 168 h

COc1ccc(N(CCC2CCCCN2C)C(C)C)cc1OC (racemic)
MIC [1]: 2 µg/mL
MIC [2]: 0.1 µg/mL
MIC [3]: 0.1 µg/mL
MIC [4]: 2 µg/mL
MIC [5]: 2 µg/mL
MIC [6]: 0.1 µg/mL
MIC [7]: 2 µg/mL
MIC [8]: 0.25 µg/mL
MIC [9]: 12.5 µg/mL
MIC [10]: 12.5 µg/mL
MIC [11]: 2 µg/mL
MIC [12]: 12.5 µg/mL
RFU [13]: 0.84
MIC [14]: 2 µg/mL
MIC [15]: 2 µg/mL
MIC [16]: 0.25 µg/mL
fold change (FC) [17]: 164
MIC [18]: 0.25 µg/mL
fold change (FC) [19]: 4
MIC [20]: 0.1 µg/mL
MIC [21]: 0.25 µg/mL
MIC [22]: 0.25 µg/mL
MIC [23]: 2 µg/mL
MIC [24]: 2 µg/mL
MIC [25]: 2 µg/mL
fold change (FC) [26]: 4
MIC [27]: 1 µg/mL
MIC [28]: 2 µg/mL
MIC [29]: 12.5 µg/mL
MIC [30]: 12.5 µg/mL
MIC [31]: 2 µg/mL
MIC [32]: 0.1 µg/mL
MIC [33]: 12.5 µg/mL
MIC [34]: 12.5 µg/mL

CN1CCCCC1CCn1c2ccccc2c2ccccc21 (racemic)
MIC [1]: 1 µg/mL
MIC [3]: 0.05 µg/mL
MIC [5]: 1 µg/mL
MIC [6]: 0.1 µg/mL
MIC [7]: 0.625 µg/mL
MIC [8]: 1 µg/mL
MIC [10]: 6.25 µg/mL
MIC [12]: 1.56 µg/mL
RFU [13]: 0.33
MIC [14]: 1 µg/mL
MIC [15]: < 0.0156 µg/mL
MIC [16]: 0.5 µg/mL
MIC [18]: 0.5 µg/mL
fold change (FC) [19]: 16
MIC [20]: 0.1 µg/mL
MIC [21]: < 0.0156 µg/mL
MIC [23]: 1 µg/mL
MIC [24]: < 0.0156 µg/mL
fold change (FC) [26]: >64
MIC [28]: 1 µg/mL
MIC [29]: 12.5 µg/mL
MIC [30]: 12.5 µg/mL
MIC [31]: 1 µg/mL
MIC [32]: 0.1 µg/mL
MIC [34]: < 0.195 µg/mL

CN1CCCCC1CCn1ccc2ccc(Br)cc21 (racemic)
MIC [1]: 1 µg/mL
MIC [2]: < 0.0015 µg/mL
MIC [3]: 0.1 µg/mL
MIC [4]: < 0.0156 µg/mL
MIC [5]: 1 µg/mL
MIC [6]: 0.1 µg/mL
MIC [7]: 1 µg/mL
MIC [8]: 0.5 µg/mL
MIC [9]: < 0.195 µg/mL
MIC [10]: 12.5 µg/mL
MIC [11]: < 0.0156 µg/mL
MIC [12]: 6.25 µg/mL
RFU [13]: 1.22
MIC [14]: 1 µg/mL
MIC [15]: < 0.0156 µg/mL
MIC [16]: 0.25 µg/mL
fold change (FC) [17]: >164
MIC [18]: 0.0625 µg/mL
fold change (FC) [19]: 32
MIC [20]: 0.1 µg/mL
MIC [21]: < 0.0156 µg/mL
MIC [22]: < 0.0156 µg/mL
MIC [23]: 1 µg/mL
MIC [24]: > 0.0156 µg/mL
MIC [25]: < 0.0156 µg/mL
fold change (FC) [26]: >164
MIC [27]: < 0.0156 µg/mL
MIC [28]: 1 µg/mL
MIC [29]: 12.5 µg/mL
MIC [30]: 12.5 µg/mL
MIC [31]: 1 µg/mL
MIC [32]: 0.1 µg/mL
MIC [33]: < 0.195 µg/mL
MIC [34]: 1.56 µg/mL

CN1CCCCC1CCn1cnc2ccccc21 (racemic)
MIC [1]: 1 µg/mL
MIC [2]: 0.1 µg/mL
MIC [3]: 0.1 µg/mL
MIC [4]: 1 µg/mL
MIC [5]: 1 µg/mL
MIC [6]: 0.1 µg/mL
MIC [7]: 1 µg/mL
MIC [8]: 0.5 µg/mL
MIC [9]: 12.5 µg/mL
MIC [10]: 12.5 µg/mL
MIC [11]: 1 µg/mL
MIC [12]: 12.5 µg/mL
RFU [13]: 1
MIC [14]: 1 µg/mL
MIC [15]: 1 µg/mL
MIC [16]: 0.5 µg/mL
fold change (FC) [17]: >64
MIC [18]: 0.5 µg/mL
MIC [20]: 0.1 µg/mL
MIC [21]: 0.5 µg/mL
MIC [22]: 0.5 µg/mL
MIC [23]: 1 µg/mL
MIC [24]: 1 µg/mL
MIC [25]: < 0.0156 µg/mL
MIC [27]: < 0.0156 µg/mL
MIC [28]: 1 µg/mL
MIC [29]: 12.5 µg/mL
MIC [30]: 12.5 µg/mL
MIC [31]: 1 µg/mL
MIC [32]: 0.1 µg/mL
MIC [33]: < 0.195 µg/mL
MIC [34]: 12.5 µg/mL

CSc1ccc2c(c1)N(CCC1CCCCN1C)c1ccccc1S2 (stereo unspecified) [THIORIDAZINE]
RFU [13]: 0.27
